Data published in ChEMBL document CHEMBL1144849, “Latrunculin A and its C-17-O-carbamates inhibit prostate tumor cell invasion and HIF-1 activation in breast tumor cells” (J Nat Prod, 2008).
Calls of active or inactive are those of the source. No cut-off for these calls is given here.

Experiments:
[1] = test system: PC-3M; test: Antimetastatic activity in human PC3M cells expressing calcitonin assessed as shrinkage of actin fibers at 50 nM by Matrigel barrier assay; assay type: functional, cell-based
[2] = test system: PC-3M; test: Antimetastatic activity in human PC3M cells expressing calcitonin assessed as inhibition calcitonin-induced invasion at 100 nM by Matrigel barrier assay; assay type: functional, cell-based
How it was run: (§1)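 PC-3M-CT+ cells serum-starved 24 h, then 25×10³ cells seeded in the upper insert of Matrigel invasion chambers. Lower chamber held 90% basal RPMI plus 10% conditioned medium from cells expressing active Gαs. After 24 h, non-invaders were removed and the insert underside stained with Diff Quick. Cells counted in ≥6 fields at 100×, corrected for growth rate. Triplicate, repeated twice, mean ± SEM.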

[3] = test system: PC-3M; test: Antimetastatic activity in human PC3M cells expressing calcitonin assessed as inhibition of invasion at 100 nM by Matrigel barrier assay; assay type: functional, cell-based; how it was run: as §1
[4] = test system: PC-3M; test: Antimetastatic activity in human PC3M cells expressing calcitonin assessed as inhibition calcitonin-induced reorganization of actin fibers at 50 nM by Matrigel barrier assay; assay type: functional, cell-based
[5] = Cytotoxicity against human PC3M cells; assay type: functional, PC-3M
[6] = Antimetastatic activity in human PC3M cells expressing calcitonin assessed as decreased cell disaggregation at 500 nM by spheroid disaggregation assay relative to control; assay type: functional, PC-3M
How it was run: (§2)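 Single PC-3M-CT+ spheroids (150–300 μm, ~4×10⁴ cells, grown 2 days on a rocking shaker in serum-free RPMI) placed on ECM-coated wells in serum-free medium. t = 0 set 1 h after plating. Cultured 48 h at 37 °C, then fixed and Diff-Quik stained. Migration diameter measured by micrometer minus initial spheroid diameter. Reported as average percent increase in surface area.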

[7] = Antimetastatic activity in human PC3M cells expressing calcitonin assessed as decreased cell migration at 500 nM by spheroid disintegration assay relative to control; assay type: functional, PC-3M; how it was run: as §2
[8] = target: T1, Hypoxia inducible factors; HIF-1-alpha, HIF-2-alpha (Homo sapiens, UniProt Q16665+Q99814); test: Inhibition of hypoxia-induced HIF1 activation in human T47D cells by cell based reporter gene assay
How it was run: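 T47D cells transfected with an HIF-1 luciferase reporter, treated with compound and exposed to hypoxia (5% CO₂/1% O₂/94% N₂) versus normoxia (5% CO₂/95% air). Luciferase activity measured.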

[9] = target: T1, Hypoxia inducible factors; HIF-1-alpha, HIF-2-alpha; test: Inhibition of 1,10-phenanthroline-induced HIF1 activation in human T47D cells by cell based reporter gene assay
How it was run: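 T47D cells transfected with an HIF-1 luciferase reporter, treated with compound and stimulated with 10 μM 1,10-phenanthroline as a hypoxia mimetic. Luciferase activity measured.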

[10] = test system: T47D; test: Cell viability in human T47D cells at 30 uM by SRB method; assay type: functional
How it was run: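 T47D cells in DMEM/F12 with 10% FCS plated at 30,000/well and left overnight at 37 °C. Compound added, 30 min preincubation, then 16 h (or 48 h) treatment at 37 °C, hypoxic (1% O2) or normoxic.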

[11] = test system: PC-3M; test: Antimetastatic activity in human PC3M cells expressing calcitonin assessed as decreased cell disaggregation by spheroid disaggregation assay; assay type: functional, cell-based
How it was run: (§3)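 Spheroids grown from PC-3M-CT+ single-cell suspension (5×10^4/mL, serum-free RPMI 1640) on low-attachment plates rocked at 37 °C for 2 days, reaching 150–300 μm (~4×10^4 cells). One spheroid per ECM-coated well in serum-free medium, t=0 set at 1 h after plating. Photographed, cultured 48 h at 37 °C, fixed, Diff-Quik stained, migration diameter measured by micrometer minus initial diameter. Reported as percent increase in surface area.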

[12] = test system: PC-3M; test: Antimetastatic activity in human PC3M cells expressing calcitonin assessed as decreased cell migration by spheroid disaggregation assay; assay type: functional, cell-based; how it was run: as §3
[13] = target: T1, Hypoxia inducible factors; HIF-1-alpha, HIF-2-alpha; test: Inhibition of hypoxia-induced HIF1 activation in human T47D cells at 30 uM by cell based reporter gene assay
How it was run: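 Transfected T47D luciferase reporter assay. Compound-treated cells exposed to hypoxia (5% CO2/1% O2/94% N2), normoxia, or 10 μM 1,10-phenanthroline as hypoxia mimetic, then luciferase activity read. Constitutive pGL3 control reporter run alongside.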

| SMILES | inhibition [13] [%] | Activity [1] | Activity [2] | Activity [3] | Activity [4] | Activity [5] [nM] | Fold change [6] | Fold change [7] | IC50 [8] [µM] | IC50 [9] [µM] | Activity [10] [%] | Activity [11] | Activity [12] |
| --- | --- | --- | --- | --- | --- | --- | --- | --- | --- | --- | --- | --- | --- |
| C/C1=C/C(=O)O[C@@H]2C[C@@H](CC[C@H](C)/C=C\C=C\CC1)O[C@@](O)([C@@H]1CSC(=O)N1)C2 [LATRUNCULIN A] |  | Active | Active | Active | Active | 500 | 3 | 3 | 6.7 | 25 | <20 |  |  |
| C/C1=C/C(=O)O[C@@H]2C[C@@H](CC[C@H](C)/C=C\C=C\CC1)O[C@@](OC(=O)Nc1ccccc1)([C@@H]1CSC(=O)N1)C2 | < 50 |  |  |  |  |  |  |  |  |  | <20 | Dose-dependent effect | Dose-dependent effect |
| C/C1=C/C(=O)O[C@@H]2C[C@@H](CC[C@H](C)/C=C\C=C\CC1)O[C@@](OC(=O)NCc1ccccc1)([C@@H]1CSC(=O)N1)C2 |  |  |  |  |  |  |  |  | 29 |  | <20 | Dose-dependent effect | Dose-dependent effect |
| C/C1=C/C(=O)O[C@@H]2C[C@@H](CC[C@H](C)/C=C\C=C\CC1)O[C@@](OC(=O)NCCCCl)([C@@H]1CSC(=O)N1)C2 | < 50 |  |  |  |  |  |  |  |  |  | <20 | Dose-dependent effect | Dose-dependent effect |

Further lines, with some results ahead:

| inhibition [13] [%] | SMILES | Activity [1] | Activity [2] | Activity [3] | Activity [4] | Activity [5] [nM] | Fold change [6] | Fold change [7] | IC50 [8] [µM] | IC50 [9] [µM] | Activity [10] [%] | Activity [11] | Activity [12] |
| --- | --- | --- | --- | --- | --- | --- | --- | --- | --- | --- | --- | --- | --- |
| < 50 | C/C1=C/C(=O)O[C@@H]2C[C@@H](CC[C@H](C)/C=C\C=C\CC1)O[C@@](OC(=O)NCCBr)([C@@H]1CSC(=O)N1)C2 |  |  |  |  |  |  |  |  |  | <20 | inactive | inactive |
| < 50 | C/C1=C/C(=O)O[C@@H]2C[C@@H](CC[C@H](C)/C=C\C=C\CC1)O[C@@](OC(=O)NCCCl)([C@@H]1CSC(=O)N1)C2 |  |  |  |  |  |  |  |  |  | <20 | inactive | inactive |
